pIC50: −log10 of the molar value. The source made the active and inactive calls. No cut-off for these calls is given here.
Tests used:
Rattus norvegicus [1] = test: Inhibition of cholesterol synthesis in Wistar rat at 3 mg/kg, po in presence of [14C]acetic acid; type: functional, organism-based; parameters: dose 3 mg/kg
Procedure, shortened: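 Rats given a single 3 mg/kg oral dose; hepatic cholesterol synthesis inhibition expressed as % at 1 h post-dose.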

marmosets [2] = test: Reduction in total cholesterol level in marmosets at 30 mg/kg/day, po for 7 days; type: functional, Callitrichinae sp.; parameters: scale not given: the % may be the effect or the level left
Procedure, shortened: (§1)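 Marmosets dosed orally at 30 mg/kg/day for 7 days. Plasma total, non-HDL and HDL cholesterol and triglyceride reported as mean percentage change from each animal's initial values (n = 7, 8). Significance was tested against initial values.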

marmosets [3] = test: Reduction in HDL cholesterol level in marmosets at 30 mg/kg/day, po for 7 days; type: functional, Callitrichinae sp.; parameters: scale not given: the % may be the effect or the level left; procedure, shortened: as §1
Rattus norvegicus [4] = test: Inhibition of cholesterol synthesis in po dosed Wistar rat administered as single dose prior to [14C]mevalonolactone injection measured after 7 hrs by liquid scintillation counting; type: functional
marmosets [5] = test: Reduction in non-HDL cholesterol level in marmosets at 30 mg/kg/day, po for 7 days; type: functional, Callitrichinae sp.; parameters: scale not given: the % may be the effect or the level left; procedure, shortened: as §1
marmosets [6] = test: Reduction in triglyceride level in marmosets at 30 mg/kg/day, po for 7 days; type: functional, Callitrichinae sp.; parameters: scale not given: the % may be the effect or the level left; procedure, shortened: as §1
Squalene synthase = target: T1, Squalene synthase (Rattus norvegicus, UniProt Q02769); test: Inhibition of rat hepatic microsomal squalene synthase using [3H]FPP as substrate after by scintillation spectrophotometry
T1 sequence (Q02769 whole entry): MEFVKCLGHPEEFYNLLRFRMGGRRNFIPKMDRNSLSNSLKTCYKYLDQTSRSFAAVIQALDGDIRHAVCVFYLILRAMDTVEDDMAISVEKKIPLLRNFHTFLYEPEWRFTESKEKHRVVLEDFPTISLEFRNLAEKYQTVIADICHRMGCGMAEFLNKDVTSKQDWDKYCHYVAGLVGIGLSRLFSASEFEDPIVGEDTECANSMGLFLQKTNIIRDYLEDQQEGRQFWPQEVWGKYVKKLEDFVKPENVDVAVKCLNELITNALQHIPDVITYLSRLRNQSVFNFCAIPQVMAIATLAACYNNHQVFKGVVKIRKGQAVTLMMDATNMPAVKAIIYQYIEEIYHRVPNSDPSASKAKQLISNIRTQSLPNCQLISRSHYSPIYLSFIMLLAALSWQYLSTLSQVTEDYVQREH

Rattus norvegicus [7] = test: Inhibition of cholesterol synthesis in Wistar rat at 1 mg/kg, po administered as single dose prior to [14C]mevalonolactone injection measured after 4 hrs by liquid scintillation counting; type: functional
Procedure, shortened: (§2)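 Rats given a single oral dose of 1 mg/kg; hepatic cholesterol synthesis inhibition (%) determined at 1, 4 and 7 h after dosing.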

Rattus norvegicus [8] = test: Inhibition of cholesterol synthesis in Wistar rat at 1 mg/kg, po administered as single dose prior to [14C]mevalonolactone injection measured after 7 hrs by liquid scintillation counting; type: functional; procedure, shortened: as §2
Rattus norvegicus [9] = test: Inhibition of cholesterol synthesis in Wistar rat at 1 mg/kg, po administered as single dose prior to [14C]mevalonolactone injection measured after 1 hr by liquid scintillation counting; type: functional; procedure, shortened: as §2
Hepatocyte = test: Inhibition of cholesterol synthesis in rat hepatocytes assessed as formation of cholesterol using [14C]mevalonolactone as substrate after 1 hr by liquid scintillation counting; type: functional, cell-based
Rattus norvegicus [10] = test: Inhibition of cholesterol synthesis in Wistar rat at 3 mg/kg, po administered as single dose prior to [14C]mevalonolactone injection measured after 1 hr by liquid scintillation counting
[11] = Lipophilicity, log D of the compound at pH 7.4; type: physicochemical; conditions: buffer
Rattus norvegicus [12] = test: Drug uptake in rats liver assessed per gram of tissue at 3 mg/kg, po administered as single dose measured at 1 hr
Rattus norvegicus [13] = test: Partition co-efficient, Kp in rats liver assessed per gram of tissue at 3 mg/kg, po administered as single dose measured at 1 hr

pIC50 (Squalene synthase) | logD [11] | concentration at 1 h (Rattus norvegicus [12]) | Kp at 1 h (Rattus norvegicus [13]) | Structure (SMILES) | inhibition (Rattus norvegicus [1]) | Activity (marmosets [2]) | Activity (marmosets [3]) | ED50 (Rattus norvegicus [4]) | Activity (marmosets [5]) | Activity (marmosets [6]) | inhibition in vivo at 1 mg/kg (Rattus norvegicus [7]) | inhibition in vivo at 1 mg/kg (Rattus norvegicus [8]) | inhibition in vivo at 1 mg/kg (Rattus norvegicus [9]) | pIC50 (Hepatocyte) | inhibition in vivo at 3 mg/kg (Rattus norvegicus [10])
 |  |  |  | CC(C)c1c(C(=O)Nc2ccccc2)c(-c2ccccc2)c(-c2ccc(F)cc2)n1CC[C@@H](O)C[C@@H](O)CC(=O)O | Active |  |  |  |  |  |  |  |  |  | 
 |  |  |  | COc1cccc([C@H]2O[C@H](CC(=O)N3CCC(CC(=O)O)CC3)C(=O)N(CC(C)(C)COC(C)=O)c3ccc(Cl)cc32)c1OC [LAPAQUISTAT ACETATE] |  | 17% | 10% | 3.8 mg/kg | 19% | 25% |  |  |  |  | 
9.07 |  |  |  | COc1cccc([C@H]2O[C@H](CC(=O)O)c3nnc(C(F)(F)F)n3-c3ccc(Cl)cc32)c1C |  | 32% | 8% |  | 42% | 34% | 69% | 45% | 87% | 7.34 | 
7.44 | -0.4 |  |  | COc1cccc([C@H]2O[C@H](CCn3cc(C(=O)O)cn3)c3nnc(C)n3-c3ccc(Cl)cc32)c1OC (relative stereo) |  |  |  |  |  |  |  |  |  | 6.54 | 30%
9.44 |  |  |  | CCc1c(OC)cccc1[C@H]1O[C@H](CC(=O)O)c2nnc(C(F)(F)F)n2-c2ccc(Cl)cc21 |  |  |  |  |  |  | 57% | 21% | 76% | 7.74 | 
8.80 |  | 1040 ng/g | 66 | COc1cccc([C@H]2O[C@H](CC(=O)O)c3nnc(C(F)(F)F)n3-c3ccc(Cl)cc32)c1OC |  | 29% | 3% |  | 44% | 29% | 78% | 45% | 88% | 7.42 | 
8.22 |  |  |  | COc1cccc([C@H]2O[C@H](CCn3cc(C(=O)O)cn3)c3nnc(CF)n3-c3ccc(Cl)cc32)c1OC (relative stereo) |  |  |  |  |  |  |  |  |  | 7.11 | 48%
8.49 | 0.83 |  |  | COc1cccc([C@H]2O[C@H](CCn3cc(C(=O)O)cn3)c3nnc(C(F)(F)F)n3-c3ccc(Cl)cc32)c1OC (relative stereo) |  |  |  |  |  |  |  |  |  | 6.89 | 71%
7.96 | 0.37 |  |  | COc1cccc([C@H]2O[C@H](CCn3cc(C(=O)O)cn3)c3nnc(C(C)C)n3-c3ccc(Cl)cc32)c1OC (relative stereo) |  |  |  |  |  |  |  |  |  | 7.04 | 15%
9.15 |  |  |  | COc1cccc([C@H]2O[C@H](CC(=O)O)c3nnc(C(F)(F)F)n3-c3ccc(Cl)cc32)c1OC(F)(F)F |  |  |  |  |  |  | 67% | 48% | 77% | 7.55 | 
8.96 |  |  |  | COc1cccc([C@H]2O[C@H](CC(=O)O)c3nnc(C(F)(F)F)n3-c3ccc(Cl)cc32)c1Cl | Active | 39% | 16% | 0.11 mg/kg | 53% | 24% | 77% | 55% | 93% | 7.72 | 

— ChEMBL document CHEMBL2439948, “Discovery of DF-461, a Potent Squalene Synthase Inhibitor” (ACS Med Chem Lett, 2013)
